Data on 18 molecules can be found in ChEMBL document CHEMBL4321824, “Structure-Activity Relationships of cyclo(l-Tyrosyl-l-tyrosine) Derivatives Binding to Mycobacterium tuberculosis CYP121: Iodinated Analogues Promote Shift to High-Spin Adduct” (J Med Chem, 2019).

For data set [1], the system named is Mycobacterium tuberculosis. The data set can be described thus: Antimycobacterial activity against Mycobacterium tuberculosis H37Rv assessed as reduction in bacterial growth after 7 days by resazurin based fluorescence assay. It counts as functional. To be noted: 168 h. The procedure, abridged:
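Mtb H37Rv grown in 7H9 with ADC to OD 0.6–0.8, then diluted to OD600 0.001 and added to 1:2 serial compound dilutions (usually from 100 µM; 0.1% DMSO). Incubated 7 days at 37 °C, then 0.05% w/v resazurin for 24 h at 37 °C. Fluorescence read at 590 nm, background subtracted, and survival expressed relative to untreated wells. Rifampicin served as positive control.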
For orientation: The colour change of resazurin is a common sign of viable cells or microbes.

The target of data set [2] is T1, Cytochrome P450 (Mycobacterium tuberculosis, UniProt A0A0T9WNE5).
T1 sequence (A0A0T9WNE5 whole entry): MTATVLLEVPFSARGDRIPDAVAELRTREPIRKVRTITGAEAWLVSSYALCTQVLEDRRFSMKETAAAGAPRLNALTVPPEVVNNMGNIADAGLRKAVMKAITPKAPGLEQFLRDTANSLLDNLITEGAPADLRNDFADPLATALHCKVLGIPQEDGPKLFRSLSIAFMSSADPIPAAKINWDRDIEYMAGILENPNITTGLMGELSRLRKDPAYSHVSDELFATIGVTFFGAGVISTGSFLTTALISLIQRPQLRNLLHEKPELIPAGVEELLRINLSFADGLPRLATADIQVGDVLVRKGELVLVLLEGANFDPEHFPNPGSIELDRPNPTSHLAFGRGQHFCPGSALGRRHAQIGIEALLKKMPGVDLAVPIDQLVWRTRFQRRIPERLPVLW
The data set can be described thus: Binding affinity to Mycobacterium tuberculosis CYP121 expressed in Escherichia coli HMS174 (DE3) by UV-visible scanning spectrophotometric analysis. The procedure, abridged: (§1)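 Spectrophotometric titration of 3–4 µM CYP121 (untagged or N-terminal His6-tagged) at 25 °C in 100 mM potassium phosphate, 200 mM KCl, pH 7.8. Ligand in DMSO added stepwise from 0 µM until no further spectral change; spectra recorded 250–800 nm. Difference spectra taken against ligand-free enzyme, and peak-minus-trough ΔAmax plotted against [ligand]. KD obtained by hyperbolic fit, or Hill fit for sigmoidal data.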

Data set [3] has as its target T1, Cytochrome P450. The data set can be described thus: Binding affinity to Mycobacterium tuberculosis Mycobacterium tuberculosis CYP121 expressed in Escherichia coli HMS174 (DE3) assessed as compound-adduct formation by measuring high spin complex by UV-visible scanning spectrophotometric analysis relative to control. Also on record: concentration or dose not given beside the values. The procedure, abridged:
(§2)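 Fraction of high-spin heme taken from UV-Vis titration spectra of CYP121 (untagged or His6-tagged; 3–4 µM, 25 °C, 100 mM potassium phosphate, 200 mM KCl, pH 7.8). %HS calculated from absorbances at 415 and 393 nm using LS and HS extinction coefficients.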

Data set [4] deals with T1, Cytochrome P450. The data set is described as follows: Binding affinity to Mycobacterium tuberculosis CYP121 expressed in Escherichia coli HMS174 (DE3) assessed as compound-adduct formation by measuring high spin complex at 0.5 to 2 mM incubated for 20 mins by EPR Spectroscopic method (reference value: 0%). The procedure, abridged: (§3)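 EPR samples contained 155 µM CYP121 (untagged or His6-tagged) in 100 mM HEPES, 100 mM KCl, pH 7.5, with ligand or DMSO at a final 0.5–2 mM depending on solubility. Samples were incubated 20 min at room temperature and briefly centrifuged before spectra were recorded; the high-spin heme signal was assessed.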

Data set [5] has as its target T1, Cytochrome P450. The data set is described as follows: Stability in Mycobacterium tuberculosis assessed as CYP121-catalyzed turnover. Type of data set: ADME.
Data set [6] has as its target T1, Cytochrome P450. The data set is described as follows: Binding affinity to Mycobacterium tuberculosis His6-tagged CYP121 assessed as compound-adduct formation by measuring high spin complex at 0.5 to 2 mM incubated for 20 mins by EPR Spectroscopic method (reference value: 0%). The procedure, abridged: as §3
The target in data set [7] is T1, Cytochrome P450. The data set is described as follows: Binding affinity to Mycobacterium tuberculosis His6-tagged CYP121 by UV-visible scanning spectrophotometric analysis. The procedure, abridged:
as §1

Data set [8] deals with T1, Cytochrome P450. The data set can be described thus: Binding affinity to Mycobacterium tuberculosis His6-tagged CYP121 assessed as compound-adduct formation by measuring high spin complex by UV-visible scanning spectrophotometric analysis relative to control. Further details: concentration or dose not given beside the values; call rule not given here. The procedure, abridged: as §2
The target of data set [9] is T1, Cytochrome P450. The data set can be described thus: Potency index, ratio of cyclo(L-Tyrosine-L-tyrosine) Kd for binding affinity to Mycobacterium tuberculosis CYP121 expressed in Escherichia coli HMS174 (DE3) to test compound Kd for binding affinity to Mycobacterium tuberculosis His6-tagged CYP121 by UV-visible scanning spectrophotometric analysis.
The target in data set [10] is T1, Cytochrome P450. The data set is described as follows: Binding affinity to Mycobacterium tuberculosis CYP121 expressed in Escherichia coli HMS174 (DE3) at 120 uM by UV-visible scanning spectrophotometric analysis.
Data set [11] addresses T1, Cytochrome P450. The data set can be described thus: Potency index, ratio of cyclo(L-Tyrosine-L-tyrosine) Kd to test compound Kd for binding affinity to Mycobacterium tuberculosis CYP121 expressed in Escherichia coli HMS174 (DE3) by UV-visible scanning spectrophotometric analysis.

Usually MIC stands for the lowest concentration found to suppress growth. As usually defined, the Kd is a measure of binding affinity in units of concentration. As for `O=C1N[C@@H](Cc2ccc(F)cc2)C(=O)N[C@H]1Cc1ccc(F)cc1`, the MIC in [1] is above 100 µM. Further, the Kd in [2] amounted to 6.3 µM. The Activity in data set [3] was 1%; in data set [4] it was 1.5%. In addition, in data set [5], the Stability entry is “Stable”.
As for `O=C1N[C@@H](Cc2ccc(O)c(Cl)c2)C(=O)N[C@H]1Cc1ccc(O)cc1`, the Activity in data set [6] amounted to 21%; in data set [8], 68%. This molecule yielded a Kd in data set [7] of 1.5 µM. Moreover, in data set [1], the MIC was above 100 µM. Besides, the Stability result in [5] is reported as “Stable”.
As to `O=C1N[C@@H](Cc2ccc(O)cc2)C(=O)N[C@H]1Cc1ccccc1`, the MIC in data set [1] was above 100 µM. In addition, binding in data set [2] was put at a Kd of 80.8 µM. The Activity in data set [3] was 5%; in data set [4], 1.4%. The Stability entry in [5] is recorded as “Stable”.
In the same order, the values of `COc1ccc(C[C@@H]2NC(=O)[C@H](Cc3ccc(OC)cc3)NC2=O)cc1` are above 100 µM, 29.4 µM, 35%, 56% and “Stable”.
`O=C1N[C@@H](Cc2ccc(O)c(I)c2)C(=O)N[C@H]1Cc1ccc(O)cc1`: the Activity is 86% in data set [6] and 98% in data set [8]. This molecule also yielded a Kd in data set [7] of 0.28 µM. Further, in data set [1], the MIC was above 100 µM. Besides, the Ratio entry in data set [9] is reported as “<= 100”. In addition, the Stability result in data set [5] is given as “Stable”.
Regarding `O=C1N[C@@H](Cc2cc(I)c(O)c(I)c2)C(=O)N[C@H]1Cc1ccc(O)cc1`, the Activity was determined as 38% in data set [6] and 74% in data set [8]. In data set [7], this molecule showed a Kd of 9.1 µM. In addition, in data set [1], the MIC is above 100 µM. Further, the Stability result in [5] is given as “Stable”.
With `Cc1cc(O)cc(C)c1C[C@@H]1NC(=O)[C@H](Cc2ccc(O)cc2)NC1=O`, the results for the Activity in [6], in data set [8] and in data set [10] were 1.9%, 1% and “Not Active”, respectively. The molecule also gave a Kd in data set [7] above 100 µM. The MIC in data set [1] was above 100 µM. In addition, in data set [5], the Stability entry is “Stable”.
On to `O=C1N[C@@H](Cc2ccccc2)C(=O)N[C@H]1Cc1ccccc1`, for which the minimal inhibitory concentration (MIC) in data set [1] was above 100 µM. In [2], binding was put at a Kd of 2.4 µM. The values for the Activity in [3] and in [4] were 3% and 0%, respectively. Also, the Stability entry in [5] is on record as “Stable”.
`O=C1N[C@@H](Cc2ccc(O)c(F)c2)C(=O)N[C@H]1Cc1ccc(O)cc1`: the Activity in data set [6] was 1.2%; in [8], 36%. Further, binding in data set [7] was put at a Kd of 12.8 µM. Besides, the MIC in data set [1] is above 100 µM. Further, in data set [5], the Stability entry is recorded as “Stable”.
In the same order, the values of `O=C1N[C@@H](Cc2ccc(O)c(Br)c2)C(=O)N[C@H]1Cc1ccc(O)cc1` are 68%, 85%, 0.46 µM, above 100 µM and “Stable”.
In the same order, the values of `Cc1cc(C[C@@H]2NC(=O)[C@H](Cc3ccc(O)cc3)NC2=O)cc(C)c1O` are 62%, 75%, 15.1 µM, above 100 µM and “Stable”.
`O=C1N[C@@H](Cc2ccc(O)c(I)c2)C(=O)N[C@H]1Cc1ccc(O)c(I)c1`: the MIC in data set [1] is above 100 µM. The same molecule had a Kd in [2] of 0.45 µM. In addition, the Activity in [3] and in [4] was 100% throughout. Moreover, the Ratio entry in data set [9] is on record as “<= 100”. Also, in data set [5], the Stability result is listed as “Stable”.
`Cc1cc(C[C@@H]2NC(=O)[C@H](Cc3ccc(O)cc3)NC2=O)ccc1O`: the results for the Activity in [6] and in [8] were 11% and 91%, respectively. Moreover, the Kd in data set [7] was determined as 1.1 µM. Moreover, in data set [1], the MIC is above 100 µM. For the same molecule, the Stability result in data set [5] is on record as “Stable”.
Take `O=C1N[C@@H](Cc2ccc(I)cc2)C(=O)N[C@H]1Cc1ccc(I)cc1`: the minimal inhibitory concentration (MIC) in data set [1] was above 100 µM. The molecule further gave a Kd in [2] of 0.72 µM. Moreover, the Activity turned out to be 3% in data set [3] and 7.5% in data set [4]. In [9], the Ratio entry is recorded as “<= 100”. In addition, the Stability result in data set [5] is “Stable”.
`O=C1N[C@H]2Cc3ccc(O)c(c3)-c3cc(ccc3O)C[C@@H]1NC2=O`: the Stability result in data set [5] is listed as “Unstable”.
For the molecule `COc1ccc(C[C@@H]2NC(=O)[C@H](Cc3ccc(O)cc3)NC2=O)cc1`, in data set [11], the Ratio was determined as 3. In data set [1], the MIC is above 100 µM. Further, the Kd in data set [2] was 10.4 µM. In addition, the Activity was 61% in [3] and 64% in data set [4]. In data set [5], the Stability entry is recorded as “Stable”.
Consider `Cc1cc(O)ccc1C[C@@H]1NC(=O)[C@H](Cc2ccc(O)cc2)NC1=O`, for which the figures for the Activity in [6] and in [8] were 0.6% and 20%, respectively. In [7], this molecule showed a Kd of 39.8 µM. In addition, in data set [1], the MIC was above 100 µM. The Stability entry in [5] is “Stable”.
As to `O=C1N[C@@H](Cc2ccc(O)cc2)C(=O)N[C@H]1Cc1ccc(O)cc1`, the figures for the Activity in data set [3] and in [4] were 52% and 2.7%, respectively.
